≈ marks a conversion by molar mass, not a printed value. Calls of active or inactive are those of the source. Unless noted, the calls are words filed in the database; no cut-off is given here.
How the values were obtained:
[1] = Selectivity ratio of Kd for full length Staphylococcus aureus tRNA (guanine(37)-N1)-methyltransferase expressed in Escherichia coli BL21 (DE3) to Kd for Pseudomonas aeruginosa tRNA (guanine(37)-N1)-methyltransferase (Leu5 to Asp25 residues) expressed in Escherichia coli BL21 (DE3) Rosetta T1R cells
[2] = molecular target: T1, tRNA (guanine-N(1)-)-methyltransferase (Mycobacterium tuberculosis (strain ATCC 25618 / H37Rv)) (UniProt P9WFY7); experiment: Binding affinity to full length Mycobacterium tuberculosis tRNA (guanine(37)-N1)-methyltransferase expressed in Escherichia coli BL21 (DE3) assessed as thermal stabilization of protein by measuring change in melting temperature at 0.1 mM by SYPRO orange based thermal shift assay
T1 sequence (whole entry): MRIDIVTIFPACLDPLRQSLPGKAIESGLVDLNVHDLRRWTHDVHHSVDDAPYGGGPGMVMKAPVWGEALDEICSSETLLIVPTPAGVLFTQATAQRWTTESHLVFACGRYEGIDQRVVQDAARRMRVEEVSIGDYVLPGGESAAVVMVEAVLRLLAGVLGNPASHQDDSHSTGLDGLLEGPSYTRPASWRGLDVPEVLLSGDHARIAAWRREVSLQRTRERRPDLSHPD
How it was run: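 Thermal shift: 4 μM TrmD with 5× SYPRO Orange and ligand in 50 mM Tris-HCl pH 8, 150 mM NaCl, 1 mM MgCl2, 1 mM DTT, 0.05% Tween-20. Buffer-only control. Heated from 25 to 95 °C in a real-time PCR instrument, and Tm taken as the unfolding midpoint. Ligand levels: SAH 2 mM, inhibitors 0.1 mM.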

[3] = tested on: Mycolicibacterium smegmatis; experiment: Antibacterial activity against Mycolicibacterium smegmatis MC2 155 incubated for 24 hrs by serial broth microdilution method; assay type: functional; details: MC2 155, 24 h
How it was run: (§1)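 Growth read by OD600. MRSA in cation-adjusted Mueller–Hinton broth, M. smegmatis in complete 7H9. MIC50 and MIC90 are 50% and 90% growth inhibition versus drug-free controls. Two independent experiments, each in duplicate.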

Salmonella enteritidis = experiment: Bactericidal activity against Salmonella enteritidis ATCC 13076 assessed as reduction in CFU at 1 to 4 times MIC90 incubated for 24 hrs; assay type: functional; details: Salmonella enterica subsp. enterica serovar Enteritidis
Acinetobacter baumannii [4] = experiment: Bactericidal activity against Acinetobacter baumannii ATCC 17961 assessed as reduction in CFU at 1 to 4 times MIC90 incubated for 24 hrs; assay type: functional; details: ATCC 17961, 24 h, read-out: MBC99.9
Enterococcus faecalis [5] = experiment: Antibacterial activity against Enterococcus faecalis ATCC 51299 incubated for 24 hrs by serial broth microdilution method; assay type: functional, organism-based
How it was run: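 Broth microdilution in brain heart infusion broth, ~5×10^5 cells/mL log-phase inoculum, serial compound dilutions, 24 h at 37 °C, OD600 read-out. MIC50/MIC90 are the concentrations giving 50%/90% growth inhibition relative to drug-free controls. Two independent experiments in duplicate.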

[6] = tested on: Mycolicibacterium smegmatis; experiment: Bactericidal activity against Mycolicibacterium smegmatis MC2 155 assessed as reduction in CFU at 1 to 4 times MIC90 incubated for 24 hrs; assay type: functional; details: MC2 155, 24 h, read-out: MBC99.9
Erythrocyte = experiment: Hemolytic activity in human RBC at 100 uM measured after 1 hr; assay type: ADME, cell-based
How it was run: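 Fresh human RBCs were PBS-washed and resuspended to OD600 24, then mixed 1:1 by volume with compound serially diluted in PBS. Incubated 1 h at 37 °C without shaking and centrifuged at 1000g for 15 min. Triton X-100 served as positive control. Run in triplicate.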

[7] = tested on: Mycobacterium tuberculosis; experiment: Bactericidal activity against Mycobacterium tuberculosis H37Rv assessed as reduction in CFU at 1 to 4 times MIC90 incubated for 7 days; assay type: functional; details: 168 h, read-out: MBC99.9
How it was run: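 Then plated on complete 7H10 agar for CFU. Inoculum plated at time zero. MBC99.9 is a 1000-fold CFU reduction versus the time-zero inoculum.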

Staphylococcus aureus = experiment: Antibacterial activity against methicillin-resistant Staphylococcus aureus ATCC 43300 incubated for 24 hrs by serial broth microdilution method; assay type: functional; details: ATCC 43300, 24 h; how it was run: as §1
Klebsiella pneumoniae = experiment: Bactericidal activity against Klebsiella pneumoniae ATCC 13883 assessed as reduction in CFU at 1 to 4 times MIC90 incubated for 24 hrs; assay type: functional, organism-based
[8] = molecular target: T2, tRNA (guanine-N(1)-)-methyltransferase (Pseudomonas aeruginosa (strain ATCC 15692 / DSM 22644 / CIP 104116 / JCM14847 / LMG 12228 / 1C / PRS 101 / PAO1)) (UniProt Q9HXQ1); experiment: Inhibition of Pseudomonas aeruginosa tRNA (guanine(37)-N1)-methyltransferase (Leu5 to Asp25 residues) expressed in Escherichia coli BL21 (DE3) Rosetta T1R cells assessed as reduction in S-adenosyl-L-homocysteine production preincubated for 30 mins followed by 1.5 to 15 uM of tRNALeu(CAG) substrate and SAM addition and measured after 60 mins by MTase-Glo assay
T2 sequence (whole entry): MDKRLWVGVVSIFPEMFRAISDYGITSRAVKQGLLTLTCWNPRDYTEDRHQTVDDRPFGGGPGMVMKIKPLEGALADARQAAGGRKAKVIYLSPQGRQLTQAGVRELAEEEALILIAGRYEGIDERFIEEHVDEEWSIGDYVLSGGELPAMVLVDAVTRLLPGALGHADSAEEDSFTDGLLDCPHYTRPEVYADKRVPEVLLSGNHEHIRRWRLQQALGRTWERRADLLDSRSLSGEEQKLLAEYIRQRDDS

Acinetobacter baumannii [9] = experiment: Antibacterial activity against Acinetobacter baumannii ATCC 17961 incubated for 24 hrs by serial broth microdilution method; assay type: functional; details: ATCC 17961, 24 h
How it was run: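 Log-phase cultures from four colonies grown overnight at 37 °C, inoculated at ~5×10^5 cells/mL in cation-adjusted Mueller–Hinton broth with serially diluted compound. Grown 24 h at 37 °C, then OD600 read. MIC50/MIC90 are the concentrations giving 50%/90% growth inhibition relative to drug-free controls. Two independent experiments in duplicate.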

Pseudomonas aeruginosa = experiment: Bactericidal activity against Pseudomonas aeruginosa PA14 assessed as reduction in CFU at 1 to 4 times MIC90 incubated for 24 hrs; assay type: functional, organism-based
Escherichia coli = experiment: Bactericidal activity against Escherichia coli BW25113 assessed as reduction in CFU at 1 to 4 times MIC90 incubated for 24 hrs; assay type: functional, organism-based
Enterococcus faecalis [10] = experiment: Bactericidal activity against Enterococcus faecalis ATCC 51299 assessed as reduction in CFU at 1 to 4 times MIC90 incubated for 24 hrs; assay type: functional, organism-based
Streptococcus pneumoniae = experiment: Antibacterial activity against Streptococcus pneumoniae ATCC 49619 incubated for 24 hrs by serial broth microdilution method; assay type: functional; details: ATCC 49619, 24 h
How it was run: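 Cultured in MH medium plus 3% defibrinated sheep blood at 37 °C, 5% CO2. Log-phase inoculum ~5×10^5 cells/mL was exposed to serial compound dilutions for 24 h. MIC50/MIC90 are relative to drug-free controls. Two independent experiments in duplicate.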

NC1CCN(Cc2ccc(CNC(=O)c3csc4nc[nH]c(=O)c34)cc2)CC1
Ratio [1]: 100 to 300
ΔTm [2]: 1 to 13 °C

CCCCCCCCNCc1ccc(CNC(=O)c2csc3nc[nH]c(=O)c23)cc1
MIC50 [3]: 58 µM (≈ 24.7 µg/mL)
MBC99.9 (Salmonella enteritidis): inactive
MBC (Acinetobacter baumannii [4]): > 100 µM
MIC50 (Enterococcus faecalis [5]): inactive
MIC90 (Enterococcus faecalis [5]): inactive
MBC [6]: > 100 µM
Activity (Erythrocyte): Non-Toxic
MBC [7]: > 100 µM
MIC50 (Staphylococcus aureus): 31 µM (≈ 13.2 µg/mL)
MIC90 (Staphylococcus aureus): 36 µM (≈ 15.4 µg/mL)
MBC99.9 (Klebsiella pneumoniae): inactive
inhibition [8]: Dose-dependent effect
MIC50 (Acinetobacter baumannii [9]): 62 µM (≈ 26.4 µg/mL)
MIC90 (Acinetobacter baumannii [9]): 95 µM (≈ 40.5 µg/mL)
MBC99.9 (Pseudomonas aeruginosa): inactive
MBC99.9 (Escherichia coli): inactive
MBC99.9 (Enterococcus faecalis [10]): inactive
MIC50 (Streptococcus pneumoniae): 60 µM (≈ 25.6 µg/mL)
MIC90 (Streptococcus pneumoniae): 73 µM (≈ 31.1 µg/mL)
